The target of series [1] is T1, Receptor-interacting serine/threonine-protein kinase 1 (Homo sapiens, UniProt Q13546).
T1 sequence (Q13546 whole entry): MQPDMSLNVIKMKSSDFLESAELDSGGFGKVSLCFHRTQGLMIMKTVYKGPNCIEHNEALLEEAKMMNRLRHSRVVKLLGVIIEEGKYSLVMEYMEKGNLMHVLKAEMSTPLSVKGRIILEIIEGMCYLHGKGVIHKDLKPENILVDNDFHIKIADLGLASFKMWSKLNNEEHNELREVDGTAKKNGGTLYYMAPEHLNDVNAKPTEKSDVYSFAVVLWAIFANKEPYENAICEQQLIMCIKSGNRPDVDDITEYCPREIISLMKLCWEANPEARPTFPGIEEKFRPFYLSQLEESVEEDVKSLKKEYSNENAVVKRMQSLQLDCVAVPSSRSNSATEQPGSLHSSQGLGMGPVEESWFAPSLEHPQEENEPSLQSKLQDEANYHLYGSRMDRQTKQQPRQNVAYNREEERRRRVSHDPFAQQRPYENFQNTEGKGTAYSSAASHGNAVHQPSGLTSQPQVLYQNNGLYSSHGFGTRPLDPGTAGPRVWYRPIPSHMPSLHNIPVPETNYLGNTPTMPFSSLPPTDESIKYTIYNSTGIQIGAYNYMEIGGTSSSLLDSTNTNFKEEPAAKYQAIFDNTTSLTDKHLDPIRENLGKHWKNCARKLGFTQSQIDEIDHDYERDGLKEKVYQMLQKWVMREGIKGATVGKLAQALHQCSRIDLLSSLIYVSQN
Description: Inhibition of RIP1 (unknown origin) using MBP as substrate preincubated for 15 mins followed by MBP/ATP mixture addition measured after 90 mins by ADP-Glo kinase assay. A digest of the protocol: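 Recombinant RIP1 pre-incubated 15 min with compound or DMSO in 25 mM HEPES pH 7.2, 20 mM MgCl2, 12.5 mM MnCl2, 5 mM EGTA, 2 mM EDTA, 12.5 mM β-glycerol phosphate, 2 mM DTT. Reaction started with ATP (50 μM final) and MBP (20 μM final), run 90 min at room temperature. ADP-Glo luminescence read-out.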
A general note: In ADP-Glo the light output rises with the ADP produced.

The nature of series [2]: Half life in human liver microsomes in presence of NADPH by LC-MS/MS analysis. The series is classed as ADME, microsome. Background: Liver microsomes are a subcellular fraction often used to study metabolism.
Series [3] is described as follows: Intrinsic clearance in mouse liver microsomes assessed per mg protein in presence of NADPH by LC-MS/MS analysis. The series is classed as ADME, microsome. The settings on record: read-out: CLH.
The nature of series [4]: Half life in C57BL/6J mouse at 2 mg/kg, iv by LC-MS/MS analysis. The class given is ADME, organism-based. The settings on record: in vivo. A digest of the protocol:
(§1)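 C57BL/6 mice (n = 3) dosed IV, IP or PO; blood sampled by eye puncture at various time points; plasma levels by LC-MS/MS; parameters from individual animal data by non-compartmental analysis.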

Series [5] in a line: Oral bioavailability in C57BL/6J mouse at 10 mg/kg by LC-MS/MS analysis. The series is classed as ADME, organism-based. As to conditions: in vivo. A digest of the protocol:
as §1

Series [6] in a line: Bioavailability in C57BL/6J mouse at 10 mg/kg, ip by LC-MS/MS analysis. The series is classed as ADME, organism-based. The settings on record: in vivo. The gist of the method: as §1
The test system of series [7] is Mus musculus. Description: Protection against TNFalpha-induced mortality in C57BL/6J mouse assessed as survival rate at 6 mg/kg, ip administered as single dose 17 mins before TNFalpha injection measured every 30 mins up to 60 hrs post TNFalpha injection (reference value: 50%). The series is classed as functional.
The subject of series [8] is Mus musculus. Description: Protection against TNFalpha-induced mortality in ip dosed C57BL/6J mouse assessed as increase in survival rate pretreated for 17 mins followed by TNFalpha injection and subsequent compound treatment once in every 12 hrs measured every 30 mins up to 60 hrs post TNFalpha injection during compound dosing. The series is classed as functional, organism-based. The gist of the method: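 C57BL/6 mice, 6-8 weeks, ~20 g, randomized (n = 6~10). Given 5.5 μg mTNFα (~0.25 mg/kg) IV in endotoxin-free PBS, 0.2 mL. Compound IP 17 min before TNFα: either once at 6 mg/kg or […], 1, 3 mg/kg then every 12 h; vehicle controls. Survival checked every 30 min to 60 h.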

Series [9] relates to Mus musculus. Briefly: Protection against TNFalpha-induced multiorgan damage in C57BL/6J mouse assessed as inhibition of TNFalpha-induced increase in IL-1beta level at 0.3 to 3 mg/kg, ip pretreated for 17 mins followed by TNFalpha injection and subsequent compound treatment once in every 12 hrs measured after 12 hrs. The class given is functional, organism-based. The gist of the method: (§2)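 C57BL/6 mice given 4 μg mTNFα (~0.18 mg/kg) IV. Compound 0.3, 1, 3 mg/kg IP 17 min before and then every 12 h; vehicle controls. Blood taken 12 h and 24 h after TNFα. Assays: IL-6 and IL-1β; serum LDH, CK, AST, creatinine, BUN, amylase.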

Series [10] deals with Mus musculus. Description: Protection against TNFalpha-induced multiorgan damage in C57BL/6J mouse assessed as serum AST level at 0.3 to 3 mg/kg, ip pretreated for 17 mins followed by TNFalpha injection and subsequent compound treatment once in every 12 hrs measured 24 hrs post TNFalpha injection. The series is classed as functional, organism-based. A digest of the protocol: as §2

The subject of series [11] is Mus musculus. Description: Protection against TNFalpha-induced multiorgan damage in C57BL/6J mouse assessed as blood urea nitrogen level at 0.3 to 3 mg/kg, ip pretreated for 17 mins followed by TNFalpha injection and subsequent compound treatment once in every 12 hrs measured 24 hrs post TNFalpha injection. The series is classed as functional, organism-based. A digest of the protocol:
as §2

Series [12] concerns Mus musculus. Briefly: Protection against TNFalpha-induced thymus damage in C57BL/6J mouse assessed as reduction in macrophages infiltration at 0.3 to 3 mg/kg, ip pretreated for 17 mins followed by TNFalpha injection and subsequent compound treatment once in every 12 hrs measured 24 hrs post TNFalpha injection by hematoxylin and eosin staining based assay. The class given is functional, organism-based. A digest of the protocol:
(§3)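 Mice given mTNFα IV; compound 0.3, 1, 3 mg/kg IP 17 min before and every 12 h. Killed 24 h post-TNFα. Organs fixed 24 h in 10% neutral buffered formalin, paraffin-embedded, 5-μm sections, H&E stained; ×200, at least three mice each.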

Series [13] relates to Mus musculus. Description: Protection against TNFalpha-induced myocardium damage in C57BL/6J mouse at 0.3 to 3 mg/kg, ip pretreated for 17 mins followed by TNFalpha injection and subsequent compound treatment once in every 12 hrs measured 24 hrs post TNFalpha injection by hematoxylin and eosin staining based assay. The series is classed as functional, organism-based. A digest of the protocol:
as §3

Series [14] relates to Mus musculus. Briefly: Protection against TNFalpha-induced kidney damage in C57BL/6J mouse at 0.3 to 3 mg/kg, ip pretreated for 17 mins followed by TNFalpha injection and subsequent compound treatment once in every 12 hrs measured 24 hrs post TNFalpha injection by hematoxylin and eosin staining based assay. The series is classed as functional, organism-based. The gist of the method:
as §3

The next series has as its target Cytochrome P450 2C19 (Homo sapiens, UniProt P33261). Briefly: Inhibition of CYP2C19 (unknown origin). The series is classed as ADME.
The next series deals with Cytochrome P450 2D6 (Homo sapiens, UniProt P10635). Description: Inhibition of CYP2D6 (unknown origin). The series is classed as ADME.
Cytochrome P450 2D6, sequence (P10635 whole entry): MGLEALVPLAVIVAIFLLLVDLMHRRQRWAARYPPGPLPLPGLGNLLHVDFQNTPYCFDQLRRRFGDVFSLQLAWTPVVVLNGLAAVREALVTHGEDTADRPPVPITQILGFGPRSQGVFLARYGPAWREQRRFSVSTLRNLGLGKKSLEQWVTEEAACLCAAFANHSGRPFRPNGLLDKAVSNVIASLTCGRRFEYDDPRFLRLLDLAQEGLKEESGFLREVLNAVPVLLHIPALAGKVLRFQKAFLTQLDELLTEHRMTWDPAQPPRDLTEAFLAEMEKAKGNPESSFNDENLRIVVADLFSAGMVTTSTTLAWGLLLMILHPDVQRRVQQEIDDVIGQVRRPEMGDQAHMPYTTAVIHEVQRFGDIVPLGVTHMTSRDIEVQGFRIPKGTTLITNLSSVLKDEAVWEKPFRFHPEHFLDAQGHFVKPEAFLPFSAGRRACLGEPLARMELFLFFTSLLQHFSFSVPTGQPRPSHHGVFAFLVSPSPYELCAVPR
In a further series the target is Cytochrome P450 3A4 (Homo sapiens, UniProt P08684). Briefly: Inhibition of CYP3A4 (unknown origin). The class given is ADME.
Cytochrome P450 3A4, sequence (P08684 whole entry): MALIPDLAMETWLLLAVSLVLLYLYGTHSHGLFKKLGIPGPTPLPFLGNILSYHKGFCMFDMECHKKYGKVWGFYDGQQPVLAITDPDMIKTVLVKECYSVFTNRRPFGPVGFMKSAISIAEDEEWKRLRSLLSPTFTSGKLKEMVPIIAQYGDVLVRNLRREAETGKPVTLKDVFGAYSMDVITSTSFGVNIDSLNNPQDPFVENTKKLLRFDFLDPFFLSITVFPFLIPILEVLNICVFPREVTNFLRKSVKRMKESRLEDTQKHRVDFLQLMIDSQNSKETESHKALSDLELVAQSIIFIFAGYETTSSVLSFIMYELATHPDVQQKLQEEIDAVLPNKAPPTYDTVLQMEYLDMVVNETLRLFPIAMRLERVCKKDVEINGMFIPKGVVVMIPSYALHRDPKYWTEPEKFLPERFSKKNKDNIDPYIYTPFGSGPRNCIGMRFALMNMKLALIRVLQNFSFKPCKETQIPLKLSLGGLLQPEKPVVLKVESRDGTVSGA
Series [15] can be described thus: Efflux ratio of apparent permeability in MDCK cells harboring MDR1. The series is classed as ADME, cell-based, Canis lupus familiaris. As to conditions: dog.
Series [16] has as its system Mus musculus. Briefly: Toxicity in C57BL/6J mouse assessed as injury at 50 mg/kg administered once in every 3 hrs for 24 hrs. The class given is organism-based. The settings on record: in vivo. A digest of the protocol: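 Mice dosed 50 mg/kg every 3 h for 24 h and examined for injury.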

By IC50 is commonly meant the concentration at which inhibition is half-maximal. The half-life is the time in which the quantity being followed falls by half. In general, bioavailability refers to dose-corrected exposure relative to a reference, in per cent. As a reminder, the efflux ratio is a quotient of directional permeabilities that is used to spot active efflux.

Molecules are shown by their SMILES. Active and inactive are the calls of the source. The calls are words filed in the database; no cut-off is given here.

Cytochrome P450 2C19, sequence (P33261 whole entry): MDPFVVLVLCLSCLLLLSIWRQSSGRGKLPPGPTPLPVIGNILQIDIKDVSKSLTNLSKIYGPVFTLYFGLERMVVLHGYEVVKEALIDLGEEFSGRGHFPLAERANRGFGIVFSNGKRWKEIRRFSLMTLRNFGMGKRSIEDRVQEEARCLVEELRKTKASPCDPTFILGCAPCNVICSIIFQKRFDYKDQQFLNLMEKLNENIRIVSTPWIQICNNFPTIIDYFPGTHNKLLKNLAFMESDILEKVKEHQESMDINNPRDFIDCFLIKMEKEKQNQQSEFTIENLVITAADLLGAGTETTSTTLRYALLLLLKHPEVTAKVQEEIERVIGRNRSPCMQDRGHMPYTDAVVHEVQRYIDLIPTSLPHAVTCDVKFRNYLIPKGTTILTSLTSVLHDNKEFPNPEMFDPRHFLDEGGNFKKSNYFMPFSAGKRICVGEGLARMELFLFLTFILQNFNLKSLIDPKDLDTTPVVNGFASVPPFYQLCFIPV

Take `CCC(C)(C)C(=O)N(O)Cc1ccccc1`: the IC50 in series [1] was 13 nM; against Cytochrome P450 2C19, greater than 50 µM; at Cytochrome P450 2D6, greater than 50 µM; against Cytochrome P450 3A4 it was greater than 3.5 µM. The half-life in series [2] is 128 min; in [4], 186 min. The microsomal CLint in [3] turned out to be 19.5 µL/min/mg. For the same compound, the bioavailability amounted to 22% in [5] and 100% in series [6]. The survival at 6 mg/kg in the series on Mus musculus [7] was 100%. For the same compound, the Activity entry was “Dose-dependent effect” in the series on Mus musculus [8] and “Non-Toxic” in the series with Mus musculus [16]. The inhibition entry in the series on Mus musculus [9] was “Active”. Besides, the outcome in the series with Mus musculus [10], with Mus musculus [11], in the series with Mus musculus [12], with Mus musculus [13] and with Mus musculus [14] was Active. In [15], the efflux ratio is 0.87.

Source of the values: ChEMBL document CHEMBL3992509, “Discovery of a Highly Potent, Selective, and Metabolically Stable Inhibitor of Receptor-Interacting Protein 1 (RIP1) for the Treatment of Systemic Inflammatory Response Syndrome” (J Med Chem, 2017).
